Experimental data reported in ChEMBL document CHEMBL1124260, “Synthesis and antitumor activity of quaternary ellipticine glycosides, a series of novel and highly active antitumor agents” (1988).

Columns and labels:
Format in all cases: functional
Mus musculus [1] = test: Antitumor activity against ip implanted L1210 leukemia in mouse after ip administration of 10 mg/kg for 5 days expressed as increase in mean life span; settings: route intraperitoneal; for ILS at 10 mg/kg: Mus musculus, L1210, ip, 120 h
In short: (§1)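 Drug was dissolved in 0.9% NaCl, diluted just before use and given ip once daily for 5 consecutive days, starting 24 h after transplant. ILS % = mean survival time of treated vs control mice, observed for 80 days.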

Mus musculus [2] = test: Number of survivors out of 6 ip implanted L1210 leukemia mouse tested after 80 days at 10 mg/kg; settings: route intraperitoneal
In short: (§2)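 Female BDF1 mice implanted ip with ascitic fluid holding 10^5 L1210 cells. Saline-dissolved drug given ip daily on days 1-5, starting 24 h after implant. Six mice per dose group, followed 80 days. Survivors/total counted at day 80; ILS % from mean survival time vs controls.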

Mus musculus [3] = test: Number of survivors out of 6 ip implanted L1210 leukemia mouse, tested after 80 days at 30 mg/kg; settings: route intraperitoneal; in short: as §2
Mus musculus [4] = test: Antitumor activity against ip implanted L1210 leukemia in mouse after ip administration of 30 mg/kg for 5 days expressed as increase in mean life span; settings: route intraperitoneal; for ILS at 30 mg/kg: Mus musculus, L1210, ip, 120 h; for ILS: 30 mg/kg; in short: as §1

SMILES | Cures (Mus musculus [3]) | ILS at 30 mg/kg (Mus musculus [4]) [%] | also measured
Cc1c2cc[n+]([C@H]3O[C@H](CO)[C@@H](O)[C@H]3O)cc2c(C)c2c1[nH]c1ccc(O)cc12.[Br-] | – | – | ILS at 10 mg/kg (Mus musculus [1]): 138%; Cures (Mus musculus [2]): 0
CC(=O)[O-].Cc1c2cc[n+]([C@H]3O[C@@H](CO)[C@H](O)[C@H]3O)cc2c(C)c2c1[nH]c1ccc(O)cc12 | 1 | > 269 | –
Cc1c2cc[n+]([C@@H]3O[C@H](CO)[C@@H](O)[C@@H](O)[C@H]3O)cc2c(C)c2c1[nH]c1ccc(O)cc12.[Br-] | – | – | ILS at 10 mg/kg (Mus musculus [1]): > 254%; Cures (Mus musculus [2]): 1
CC(=O)[O-].Cc1c2cc[n+]([C@@H]3O[C@H](CO)[C@@H](O)[C@@H]3O)cc2c(C)c2c1[nH]c1ccc(O)cc12 | 1 | > 262 | –
Cc1c2cc[n+]([C@@H]3O[C@@H](C)[C@H](O)[C@H]3O)cc2c(C)c2c1[nH]c1ccc(O)cc12.[Cl-] | 1 | – | –
Cc1c2cc[n+]([C@@H]3OC[C@@H](O)[C@@H](O)[C@H]3O)cc2c(C)c2c1[nH]c1ccc(O)cc12.[Br-] (stereo in doubt; 50a) | – | – | Cures (Mus musculus [3]; 30 mg/kg): 5; ILS (Mus musculus [4]): >857%
Br.CC(=O)[O-].Cc1c2cc[n+](C3O[C@H](C)[C@@H](O)[C@@H]3O)cc2c(C)c2c1[nH]c1ccc(O)cc12 (some centres not stated) | 1 | > 217 | –
COc1ccc2[nH]c3c(C)c4cc[n+](C5O[C@@H](CO)[C@H](O)[C@@H]5O)cc4c(C)c3c2c1.[Br-] (some centres not stated) | 0 | 76 | –
Cc1c2cc[n+]([C@@H]3O[C@H](C)[C@@H](O)[C@H]3O)cc2c(C)c2c1[nH]c1ccc(O)cc12.[Cl-] | 1 | > 230 | –
Cc1c2cc[n+]([C@@H]3O[C@H](C)[C@H](O)[C@H](O)[C@H]3O)cc2c(C)c2c1[nH]c1ccccc12.[Br-] | 0 | 20 | –
Cc1c2cc[n+]([C@@H]3O[C@H](C)[C@H](O)[C@H](O)[C@H]3O)cc2c(C)c2c1[nH]c1ccc(O)cc12.[Br-] | 0 | 124 | –
COc1ccc2[nH]c3c(C)c4cc[n+](C5OCC(O)C(O)C5O)cc4c(C)c3c2c1.[Br-] (configuration not stated) | 0 | 56 | –
Cc1c2cc[n+]([C@H]3O[C@@H](C)[C@@H](O)[C@@H](O)[C@@H]3O)cc2c(C)c2c1[nH]c1ccc(O)cc12.[Br-] (stereo in doubt; 53b) | – | – | Cures (Mus musculus [3]; 30 mg/kg): 3; ILS (Mus musculus [4]): >583%
Cc1c2cc[n+]([C@@H]3OC[C@@H](O)[C@@H](O)[C@H]3O)cc2c(C)c2c1[nH]c1ccc(O)cc12.[Br-] (stereo in doubt; 48a) | – | – | Cures (Mus musculus [3]; 30 mg/kg): 0; ILS (Mus musculus [4]): 112%
CC(=O)N[C@@H]1[C@@H](O)[C@H](O)[C@@H](CO)O[C@H]1[n+]1ccc2c(C)c3[nH]c4ccc(O)cc4c3c(C)c2c1.[Cl-] | 0 | 39 | –
CC(=O)[O-].Cc1c2cc[n+](C3OC(C)C(O)C(O)C3O)cc2c(C)c2c1[nH]c1ccc(O)cc12 (configuration not stated) | 3 | > 615 | –
COc1ccc2[nH]c3c(C)c4cc[n+]([C@@H]5O[C@H](C)[C@H](O)[C@H](O)[C@H]5O)cc4c(C)c3c2c1.[Br-] | 0 | 20 | –
Cc1c2cc[n+]([C@H]3O[C@@H](CO)[C@H](O)[C@@H](O)[C@@H]3O)cc2c(C)c2c1[nH]c1ccc(O)cc12.[Br-] (stereo in doubt; 63a) | – | – | ILS (Mus musculus [1]; 10 mg/kg): 52%
Cc1c2cc[n+](C3O[C@H](CO)[C@@H](O)[C@H]3O)cc2c(C)c2c1[nH]c1ccc(O)cc12.[Br-] (some centres not stated) | 2 | > 387 | –
Cc1c2cc[n+]([C@@H]3OC[C@@H](O)[C@@H](O)[C@H]3O)cc2c(C)c2c1[nH]c1ccc(O)cc12.[Br-] (stereo in doubt; 48b) | – | – | Cures (Mus musculus [3]; 30 mg/kg): 6; ILS (Mus musculus [4]): >944%
COc1ccc2[nH]c3c(C)c4cc[n+](C5O[C@@H](C)[C@H](O)[C@@H](O)[C@H]5O)cc4c(C)c3c2c1.[Br-] (some centres not stated) | 0 | 56 | –
CC(=O)N[C@@H]1[C@@H](O)[C@@H](O)[C@@H](CO)O[C@H]1[n+]1ccc2c(C)c3[nH]c4ccc(O)cc4c3c(C)c2c1.[Cl-] | 0 | 8 | –
